Only some compounds are listed: those with a hit (about 0.77% of all), similar ones and a draw of the others.
mIAP act: activators of mouse IAP, primary screen, biochemical, luminescence, uHTS; hit rate 0.24% among 330,000; intestinal alkaline phosphatase [Mus musculus]; activation factor at 10 µM; muIAP, CDP-Star luminescence, 30 min; stronger effect = higher value; 1 = vehicle-only enzyme signal, 0 = enzyme-free wells; AID 2805, 2010;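 active = activation factor of at least 2 at 20 µM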
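Assay system: mouse IAP enzyme; Reagent: CDP-Star chemiluminescent phosphatase substrate; Compound: DMSO-dissolved test compounds; Incubation: 30 min, room temperature; Technique: luminescence from enzymatic CDP-Star hydrolysis; Controls: DMSO-only wells and no-enzyme negative control.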
mIAP block: inhibitors of mouse IAP, primary screen, biochemical, luminescence, uHTS. purified mouse IAP, CDP-Star luminescence, 30 min. inhibition, % at 10 µM. hit rate 0.2% among 330,000;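 active = inhibition of at least 40% at 10 µM in the primary screen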;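 note: plate controls were DMSO with enzyme for no effect and no enzyme wells for full effect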
hIAP block: human IAP inhibitors, primary screen, biochemical, luminescence, uHTS; Intestinal-type alkaline phosphatase (Homo sapiens), P09923; purified IAP, CDP-Star luminescence, 30 min; inhibition, % at 10 µM; hit rate 0.12% among 330,000; AID 2544, 2010;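 active = inhibition reaching a set limit with compound at 10 µM in the primary screen, cut at about 35% in these data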;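 note: plate controls were DMSO wells with enzyme for no effect and no-enzyme buffer wells for full effect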
Target sequence (P09923 whole entry, looked up): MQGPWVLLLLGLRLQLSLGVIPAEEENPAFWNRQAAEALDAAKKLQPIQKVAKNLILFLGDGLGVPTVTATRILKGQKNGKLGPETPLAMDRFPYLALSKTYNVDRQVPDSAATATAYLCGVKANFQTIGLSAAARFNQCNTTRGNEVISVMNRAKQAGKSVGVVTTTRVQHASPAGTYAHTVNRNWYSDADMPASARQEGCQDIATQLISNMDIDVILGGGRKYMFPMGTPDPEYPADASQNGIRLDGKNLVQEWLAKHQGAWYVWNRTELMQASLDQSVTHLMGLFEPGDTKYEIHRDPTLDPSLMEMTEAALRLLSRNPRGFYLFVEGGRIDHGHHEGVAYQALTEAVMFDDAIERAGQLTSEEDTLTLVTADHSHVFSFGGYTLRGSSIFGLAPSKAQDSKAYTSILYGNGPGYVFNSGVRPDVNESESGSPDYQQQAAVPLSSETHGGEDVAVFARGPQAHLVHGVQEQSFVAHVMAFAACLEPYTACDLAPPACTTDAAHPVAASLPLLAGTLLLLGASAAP
bIAP inhibitor: bovine intestinal alkaline phosphatase inhibitors, primary screen, selectivity assay for TNAP inhibitor project, biochemical, bovine IAP, CDP-star luminescence | inhibition, % at 20 µM | alkaline phosphatase, intestinal [Bos taurus] | 190,000 tested, under 10 active | purified bovine IAP, 30 min;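 active = over 50% inhibition of intestinal alkaline phosphatase at 20 µM in the single-dose screen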
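Assay system – bovine IAP enzyme · Quantity – bovine IAP at 1/65,000,000 final dilution · Detection – CDP-star luminescence signal · Times – 30 min reaction at room temperature · Also added – CDP-star substrate at 30 µM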
bIAP act: bovine intestinal alkaline phosphatase activators, primary screen, biochemical, bovine IAP, CDP-star luminescence | purified bovine IAP, 30 min; stronger effect = higher value; fold of DMSO-control signal, blank-subtracted | activation factor at 20 µM | hit rate 0.17% among 200,000 | AID 1016, 2008;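 active = activation factor of 2 or more at 20 µM, a signal rise over negative controls twice the positive control's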
hIAP activ: human IAP activators, primary screen, biochemical, luminescence, uHTS | activation factor at 10 µM | purified human IAP, CDP-Star luminescence, 30 min; stronger effect = higher value; 1 = vehicle-only enzyme, 0 = enzyme-free background | Intestinal-type alkaline phosphatase (Homo sapiens), P09923 | hit rate 0.16% among 330,000 | AID 2524, 2010;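 active = activation factor of the enzyme at least 2-fold when tested at 20 µM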
mIAP inh confirm: inhibitors of mouse IAP, confirmation, biochemical, luminescence, single concentration; hit rate 4.7% among 11,000; purified mouse IAP, CDP-Star luminescence, 30 min; AID 434971, 2010; shares compounds with mIAP block; inhibition, % at 10 µM;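 active = inhibition of at least 40% at 10 µM in either of the two replicates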;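 note: plate controls were DMSO wells with enzyme for no effect and buffer wells lacking enzyme for full effect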
Numbers without * were called inactive; . = no result shown.

SMILES	mIAP act	mIAP block	hIAP block	bIAP inhibitor	bIAP act	hIAP activ	mIAP inh confirm
CCC(C)C12CN3CCN(CC(C)(C3)C1=O)C2 (stereo not drawn)	1	-2	-9	15	0.9	1.1	.
O=[N+]([O-])c1cc(S(=O)(=O)c2ccc(O)c([N+](=O)[O-])c2)ccc1O	0.37	63*	0	29	0.7	1	53*
Cn1cc(C(=O)OCC(=O)NC2CCCC2)c2ccccc21	1.1	-6	-1	.	.	1	.
O=C1NC(=O)N(c2cccc(Cl)c2)C(=O)/C1=C\c1ccc(Sc2nc3ccccc3[nH]2)o1	0.54	46*	-7	0	1	1.1	50*
COc1cc(/C=C/[N+](=O)[O-])ccc1O	0.54	46*	24	11	0.9	0.76	.
Cc1nc2cc([N+](=O)[O-])ccc2c(=O)n1-c1ccc(Br)cc1	0.99	1	-1	.	.	1	.
COc1cccc(N2C(=O)NC(=O)/C(=C/c3ccc([N+](=O)[O-])s3)C2=O)c1	0.52	48*	7	.	.	0.93	51*
Nc1ccc(C2(c3ccc(N)cc3)CCCCC2)cc1	1.1	-13	9	-17	1.2	0.91	.
COc1ccc(N2C(=O)NC(=O)/C(=C\c3ccc([N+](=O)[O-])s3)C2=O)cc1	0.77	23	5	2	1	0.95	.
O=C/C=C/c1ccccc1	0.96	4	9	.	.	0.91	.
CCOC(=O)c1c(-n2c(C)cc(C=C3C(=O)NC(=S)NC3=O)c2C)sc2c1CCCC2	0.49	51*	-2	.	0.5	1	.
O=C(NC1CCCCC1)Oc1cc2oc(=O)sc2cc1Cl	0.39	61*	-8	.	.	1.1	76*
COC(=O)C1=C(c2ccccc2OCc2ccccc2)C[C@@H]2CC[C@H]1N2C(=O)NCc1cccc(F)c1	1.4	-39	-16	.	.	1.2	.
O=C1NC(=O)N(Cc2ccco2)C(=O)/C1=C\c1cccn1CCOc1ccc(Cl)cc1	0.51	49*	-12	15	0.9	1.1	50*
O=C1NC(=S)NC(=O)C1C/C=C/c1ccccc1	0.58	42*	5	-5	1	0.95	.
Cc1ccc(C(O)(C(=O)NNC(=O)CN2CCN(C)CC2)c2ccc(C)cc2)cc1	1.1	-13	-2	10	0.9	1	.
CN(C)c1ccc(/C=C2/C(=O)NC(=O)N(Cc3ccco3)C2=O)cc1	0.52	48*	-8	21	0.8	1.1	48*
O=C1NC(=S)NC(=O)C1=Cc1ccc2c(c1)CCN2CCCCl	0.34	66*	-2	.	.	1	73*
Cc1ccc(N2C(=O)/C(=C/c3ccc(CN(CCC#N)S(C)(=O)=O)o3)C(=O)NC2=S)cc1	0.53	47*	6	-1	1	0.94	44*
CCC(=NCCc1c[nH]c2ccccc12)c1c(O)n(C)c(=O)n(C)c1=O	0.98	2	19	-7	1.1	0.81	.
CC(=O)c1cn(Cc2ccccc2F)c2ccccc12	1.1	-6	10	.	.	0.91	.

High-throughput results (PubChem BioAssay)
